# Active and inactive are the calls of the source.
# Tests used:
# [1] = target: T1, Fatty-acid amide hydrolase 1 (Mus musculus, UniProt O08914); assay: Mixed-type inhibition of B6CBAF1/J mouse brain FAAH using [3H]AEA as substrate after 10 mins by Dixon plot analysis
# T1 sequence (O08914 whole entry): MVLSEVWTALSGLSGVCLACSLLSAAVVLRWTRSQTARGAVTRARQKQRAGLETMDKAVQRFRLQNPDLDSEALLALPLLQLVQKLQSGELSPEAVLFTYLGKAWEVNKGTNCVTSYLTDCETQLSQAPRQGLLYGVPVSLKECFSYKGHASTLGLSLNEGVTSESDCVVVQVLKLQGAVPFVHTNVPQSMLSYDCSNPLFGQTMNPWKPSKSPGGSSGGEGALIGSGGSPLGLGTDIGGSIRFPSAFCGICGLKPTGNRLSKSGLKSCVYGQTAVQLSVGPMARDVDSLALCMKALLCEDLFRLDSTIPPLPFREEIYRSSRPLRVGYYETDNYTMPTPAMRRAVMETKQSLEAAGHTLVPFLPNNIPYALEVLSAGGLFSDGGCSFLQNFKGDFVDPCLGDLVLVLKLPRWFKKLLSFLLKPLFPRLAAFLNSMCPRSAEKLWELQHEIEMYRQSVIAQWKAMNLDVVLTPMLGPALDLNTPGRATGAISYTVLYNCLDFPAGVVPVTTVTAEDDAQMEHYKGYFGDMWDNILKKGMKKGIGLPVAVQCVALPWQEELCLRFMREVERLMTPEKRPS
# Procedure, shortened: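 Kinetic study in brain homogenate from male B6CBAF1/J mice (0.3 µg protein per assay). [3H]AEA hydrolysis ran for 10 min at 37 °C in Tris-EDTA buffer, pH 7.4, with the AEA:fatty acid-free BSA ratio held at 1:~4.5. Products were separated on charcoal and counted by scintillation. Competitive, mixed-type and non-competitive fits were compared by Akaike's criterion.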
# [2] = target: T2, Prostaglandin G/H synthase 2 (Homo sapiens) (UniProt P35354); assay: Inhibition of recombinant human COX2 using arachidonic acid/2-AG as substrate after 5 mins
# T2 sequence (whole entry): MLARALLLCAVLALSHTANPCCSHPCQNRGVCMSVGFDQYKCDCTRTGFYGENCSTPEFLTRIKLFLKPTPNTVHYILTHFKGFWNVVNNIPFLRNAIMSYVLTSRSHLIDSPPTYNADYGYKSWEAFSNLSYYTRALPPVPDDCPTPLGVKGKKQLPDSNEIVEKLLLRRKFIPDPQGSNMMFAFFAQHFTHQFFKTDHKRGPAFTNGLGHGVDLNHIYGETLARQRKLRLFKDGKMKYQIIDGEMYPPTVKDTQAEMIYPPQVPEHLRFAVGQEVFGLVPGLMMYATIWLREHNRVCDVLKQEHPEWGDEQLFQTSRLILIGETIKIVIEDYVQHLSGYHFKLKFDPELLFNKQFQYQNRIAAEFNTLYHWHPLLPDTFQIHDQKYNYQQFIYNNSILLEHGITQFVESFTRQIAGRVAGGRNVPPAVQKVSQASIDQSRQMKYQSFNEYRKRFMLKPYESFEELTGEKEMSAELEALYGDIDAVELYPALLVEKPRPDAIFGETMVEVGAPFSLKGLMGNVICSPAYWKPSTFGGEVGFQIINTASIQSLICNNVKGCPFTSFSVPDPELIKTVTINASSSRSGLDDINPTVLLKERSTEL
# Procedure, shortened: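 Oxygen-electrode assay at room temperature in 0.1 M Tris-HCl, pH 7.4, with 1 µM haematin, 2 mM phenol, 5 mM EDTA and 10 µM (final) arachidonic acid or 2-AG. Compound in EtOH was added and a 5 min baseline recorded. The reaction was started with ovine COX-1 or human recombinant COX-2 (200 U), and oxygen consumption was read in 10 s blocks. Means ± SEM, n = 3-4.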
# [3] = target: T3, Fatty-acid amide hydrolase 1 (Rattus norvegicus) (UniProt P97612); assay: Reversible inhibition of rat brain FAAH at 0.2 to 2 uM using [3H]AEA as substrate preincubated for 60 mins followed by 20 fold compound dilution and subsequent substrate addition by liquid scintillation counting analysis
# T3 sequence (whole entry): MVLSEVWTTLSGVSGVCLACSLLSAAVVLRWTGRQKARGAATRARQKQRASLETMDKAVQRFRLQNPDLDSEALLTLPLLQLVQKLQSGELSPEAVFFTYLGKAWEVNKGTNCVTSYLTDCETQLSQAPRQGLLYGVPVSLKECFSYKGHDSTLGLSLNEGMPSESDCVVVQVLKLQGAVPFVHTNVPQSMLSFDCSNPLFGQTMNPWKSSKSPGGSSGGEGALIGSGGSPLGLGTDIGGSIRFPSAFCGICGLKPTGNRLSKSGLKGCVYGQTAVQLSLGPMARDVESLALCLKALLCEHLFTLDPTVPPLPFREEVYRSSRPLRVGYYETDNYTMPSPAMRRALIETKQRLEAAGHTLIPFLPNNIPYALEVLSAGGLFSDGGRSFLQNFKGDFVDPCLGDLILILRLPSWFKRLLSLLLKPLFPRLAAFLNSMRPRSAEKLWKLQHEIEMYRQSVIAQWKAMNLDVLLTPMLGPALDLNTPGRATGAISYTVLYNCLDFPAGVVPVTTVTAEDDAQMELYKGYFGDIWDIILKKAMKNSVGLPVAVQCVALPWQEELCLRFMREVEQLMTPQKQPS
# Procedure, shortened: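 Rat brain homogenate at 20-fold normal strength was preincubated with vehicle or compound for 60 min, then diluted 20-fold and assayed with [3H]AEA for 10 min at 37 °C. In parallel, compound was added to vehicle-preincubated aliquots at the post-dilution free concentrations and at the undiluted final concentrations. Tritium was counted after charcoal separation.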
# [4] = target: T3, Fatty-acid amide hydrolase 1 (Rattus norvegicus); assay: Inhibition of rat brain FAAH at 0.3 to 100 uM using [3H]AEA as substrate after 10 mins by liquid scintillation counting analysis relative to control
# Procedure, shortened: (§1)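 Rat (Wistar or Sprague-Dawley) brain homogenate without cerebella, washed and pre-incubated 15 min at 37 °C to clear endogenous substrate. Compound (in ethanol or DMSO) was mixed with 1 µg protein on ice in 10 mM Tris-HCl, 1 mM EDTA, pH 7.4. Reaction used 0.5 µM [3H]AEA with fatty acid-free BSA for 10 min at 37 °C. It was stopped with charcoal/HCl, and supernatant tritium was counted. ≥5 half-log concentrations, ≥3 experiments; maximum inhibition = 100 − fitted bottom.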
# [5] = target: T4, Fatty-acid amide hydrolase 1 (Rattus norvegicus, UniProt P97612); assay: Inhibition of rat brain FAAH using [3H]AEA as substrate after 10 mins by liquid scintillation counting analysis; procedure, shortened: as §1
# T4 sequence (P97612 whole entry): T3 sequence (whole entry)
# [6] = target: T4, Fatty-acid amide hydrolase 1; assay: Noncompetitive inhibition of rat brain FAAH using [3H]AEA as substrate after 10 mins by Dixon plot analysis
# Procedure, shortened: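 Kinetic study in rat brain homogenate (1 µg protein per assay). [3H]AEA hydrolysis ran for 10 min at 37 °C in Tris-EDTA buffer, pH 7.4, with the AEA:fatty acid-free BSA ratio held at 1:~4.5 across substrate levels. Radioactivity was measured by charcoal separation and scintillation counting. Data were fitted to competitive, mixed-type and non-competitive models, and the best model was chosen by Akaike's criterion.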
Ki [1] [nM],inhibition [2],inhibition [3],Imax [4] [%],IC50 ([5]; read-out: IC50) [nM],IC50 ([5]; read-out: pIC50 (converted)) [nM],Ki [6] [nM],SMILES
6300,inactive,Active,100,590,589,,Cc1cccnc1NC(=O)C(C)c1ccc(Nc2ccnc(C(F)(F)F)c2)cc1 (configuration not stated)
3000,inactive,,100,58,57.5,110,CC(C(=O)Nc1ncccc1Cl)c1ccc(Nc2ccnc(C(F)(F)F)c2)cc1 (configuration not stated)

# Source: ChEMBL document CHEMBL4138113, “Novel propanamides as fatty acid amide hydrolase inhibitors” (Eur J Med Chem, 2017)
